{
  "source": "BindingDB's records for doi:10.1016/j.ejmech.2016.05.060",
  "about": "(Xi'An Jiaotong University, 2016)",
  "key": {"[1]": {"target": "T1, M-phase inducer phosphatase 2 (Homo sapiens, UniProt P30305)", "T1 sequence (P30305 whole entry)": "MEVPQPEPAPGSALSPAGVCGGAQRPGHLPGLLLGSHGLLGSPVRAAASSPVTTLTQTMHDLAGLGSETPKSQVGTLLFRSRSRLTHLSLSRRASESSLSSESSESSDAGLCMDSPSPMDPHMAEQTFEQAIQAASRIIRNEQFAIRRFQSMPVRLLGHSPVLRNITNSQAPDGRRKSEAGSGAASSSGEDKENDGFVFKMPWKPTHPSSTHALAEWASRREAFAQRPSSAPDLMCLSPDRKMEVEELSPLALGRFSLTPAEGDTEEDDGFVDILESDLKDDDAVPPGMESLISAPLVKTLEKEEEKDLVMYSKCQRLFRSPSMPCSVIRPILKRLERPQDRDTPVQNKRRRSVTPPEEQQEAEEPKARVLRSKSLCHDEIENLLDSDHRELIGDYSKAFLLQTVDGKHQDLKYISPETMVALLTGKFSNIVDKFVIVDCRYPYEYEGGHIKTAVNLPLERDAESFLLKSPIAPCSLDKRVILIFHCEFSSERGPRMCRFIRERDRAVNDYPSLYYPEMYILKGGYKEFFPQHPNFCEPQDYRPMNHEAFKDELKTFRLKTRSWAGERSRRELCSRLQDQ", "test": "Inhibition of human recombinant GST-tagged CDC25B assessed as reduction in dephosphorylation of florigenic phosphatase substrate preincubated for 1 hr followed by substrate addition measured after 1 hr by fluorescence assay", "summary_of_the_method": "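Purified GST-CDC25B fusion protein was preincubated with compound for 1 h, then fluorescein diphosphate ([…]) was added. Fluorescence was read within the linear range of the reaction after 1 h at room temperature. Na₃VO₄ served as positive control and DMSO as negative control.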"}, "[2]": {"target": "T2, Tyrosine-protein phosphatase non-receptor type 1 (Homo sapiens, UniProt P18031)", "T2 sequence (P18031 whole entry)": "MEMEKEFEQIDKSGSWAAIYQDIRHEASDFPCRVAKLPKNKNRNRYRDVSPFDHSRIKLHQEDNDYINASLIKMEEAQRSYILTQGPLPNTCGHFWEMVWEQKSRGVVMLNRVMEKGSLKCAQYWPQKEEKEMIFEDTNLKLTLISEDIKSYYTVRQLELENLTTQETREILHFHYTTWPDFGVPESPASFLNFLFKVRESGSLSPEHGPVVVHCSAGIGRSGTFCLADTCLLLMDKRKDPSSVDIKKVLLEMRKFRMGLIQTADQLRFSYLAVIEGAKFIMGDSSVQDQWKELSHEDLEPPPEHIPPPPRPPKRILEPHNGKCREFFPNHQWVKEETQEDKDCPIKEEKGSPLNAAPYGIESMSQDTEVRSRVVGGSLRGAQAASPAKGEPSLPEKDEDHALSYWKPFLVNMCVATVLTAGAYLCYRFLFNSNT", "test": "Inhibition of human recombinant GST-tagged PTP1B catalytic domain expressed in Escherichia coli BL21-Conden plus (DE3) using pNPP as substrate"}},
  "data": [
    {"smiles": "CCOC(=O)c1c(C)[nH]c(/C=C2\\S/C(=N\\c3ccc(OC)cc3)N(c3ccc(OC)cc3)C2=O)c1C", "values": [
      {"measurement": "IC50", "setting": "[1]", "value": 2.74, "unit": "µM"}
    ]},
    {"smiles": "[O]=[V]([OH])([OH])[OH]", "values": [
      {"measurement": "IC50", "setting": "[1]", "value": 0.91, "unit": "µM"}
    ]},
    {"smiles": "CCOC(=O)c1c(C)[nH]c(/C=C2\\S/C(=N\\c3ccccc3)N(c3ccccc3)C2=O)c1C", "values": [
      {"measurement": "IC50", "setting": "[2]", "value": 8.66, "unit": "µM"}
    ]},
    {"smiles": "CC(C)N1C(=O)/C(=C/c2ccc(OCCN(C)c3ccccn3)cc2)S/C1=N\\O", "values": [
      {"measurement": "IC50", "setting": "[1]", "value": 2.47, "unit": "µM"}
    ]},
    {"smiles": "CCOC(=O)c1c(C)[nH]c(/C=C2\\S/C(=N\\c3cccc(F)c3)N(c3cccc(F)c3)C2=O)c1C", "values": [
      {"measurement": "IC50", "setting": "[1]", "value": 3.39, "unit": "µM"},
      {"measurement": "IC50", "setting": "[2]", "value": 6.83, "unit": "µM"}
    ]},
    {"smiles": "CCOC(=O)c1c(C)[nH]c(/C=C2\\S/C(=N\\c3ccc(F)cc3)N(c3ccc(F)cc3)C2=O)c1C", "values": [
      {"measurement": "IC50", "setting": "[1]", "value": 2.87, "unit": "µM"},
      {"measurement": "IC50", "setting": "[2]", "value": 6.09, "unit": "µM"}
    ]},
    {"smiles": "CCOC(=O)c1c(C)[nH]c(/C=C2\\S/C(=N\\c3ccccc3F)N(c3ccccc3F)C2=O)c1C", "values": [
      {"measurement": "IC50", "setting": "[1]", "value": 3.66, "unit": "µM"}
    ]},
    {"smiles": "CCOC(=O)c1c(C)[nH]c(/C=C2\\S/C(=N/O)N(C(C)C)C2=O)c1C", "values": [
      {"measurement": "IC50", "setting": "[1]", "value": 5.83, "unit": "µM"}
    ]}
  ]
}
